Test results: ChEMBL document CHEMBL4513216, “Probing the Open Global Health Chemical Diversity Library for Multistage-Active Starting Points for Next-Generation Antimalarials” (ACS Infect Dis, 2020)

Assay: Toxicity liver stage against HepG2, at 10uM
Type: cell-based
Design: test concentration 10 uM, cell line HepG2-A16-CD81EGFP
Settings: human, HepG2-A16-CD81EGFP cells; read-out: INHIBITION
Procedure, shortened: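 Uninfected HepG2-A16-CD81EGFP cells, 3 × 10^3 per well, 1536-well, plated on prespotted compound at 10 μM final, parasite-free screening media added to match infected plates; puromycin 10 μM positive, DMSO 0.5% negative; run in parallel with 48 h PbLuc assay at 37 °C, 5% CO2; viability by CellTiter-Glo luminescence, normalized to controls.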

Structure (SMILES)	cytotoxicity at 10 µM [%]
O=C(c1ccc(COc2ccccc2Cl)o1)N1N=CCC1(O)C(F)(F)F (stereo not given)	14.5
Cc1cnc(C)c(-c2cc(O)c3c(c2)CN(c2nccs2)CCO3)n1	1.08
CC(C)(C)n1ncc2c1NC(=O)CC2c1cccc(O)c1 (stereo not given)	-6.36
Cc1cc(O)cc2c(=O)oc(CC(C)O)cc12 (stereo not given)	0.346
CCC(CC)c1cc(C(=O)N2CCN(C(C)C(N)=O)CC2)on1 (stereo not given)	5.82
COc1ccc(S(=O)(=O)N[C@H]2CN(C(C)=O)C[C@@H]2C2CC2)cc1C	4.57
Cc1nc(C2CCCN2Cc2nccn2CC(F)(F)F)no1 (stereo not given)	-16.5
COCCN1C(=O)[C@@H]2CC[C@H]1CN(C(=O)Cc1ccc(O)c(Cl)c1)C2	-4.26
O=C(c1cc(=O)c(OCc2ccccc2F)co1)N1CCSCC1	-3.82
CCc1cc(CNC(=O)NCC(c2ccco2)N2CCCC2)[nH]n1 (stereo not given)	0.238
Cc1ccc(C(=O)N2CCCCC2CNC(N)=O)s1 (stereo not given)	-0.519
CCC(C(=O)Nc1ccc2c(C)n[nH]c2c1)N1CCCC1=O (stereo not given)	-48.9
CCc1ccccc1NC(=O)c1cccc(N(C)S(C)(=O)=O)c1C	-4.68
CC(C)(C)c1n[nH]c(C2CN(C(=O)c3cc(Cl)c[nH]3)CCO2)n1 (stereo not given)	-10.6
COC(=O)CNC(=O)CCCn1cnc2ccccc2c1=O	-7.48
CCO[C@H]1C[C@@H](O)C12CCN(S(=O)(=O)c1ccccc1OC)CC2	2.01
COCc1nc(CN2CCOC(CNc3cccnn3)C2)cs1 (stereo not given)	-4.71
Cc1cccc(CN2C(=O)C[C@@H]3[C@@H]2CCN3Cc2ccsc2)n1	-6.63
CNC(=O)CN([C@H]1C[C@H]2CCOC[C@H]2C1)S(=O)(=O)c1ccccc1	-1.63
CCCN1CCCn2nc(CNC(=O)CCc3scnc3C)cc2C1	1.47
O=C(Nc1ccccn1)c1cncc(C2CCNCC2)n1	-0.0757
COc1ccc(CN2CCC3(CC(C(=O)NCC(C)C)=NO3)C2)cc1 (stereo not given)	11
CN(C)CCNc1cc(-c2ncccc2O)c2cc[nH]c2n1	7.28
O=C1NCCCc2[nH]c(Cc3ccc(F)cc3)nc21	-20.9
COc1ccccc1C(C#N)NC(=O)c1cccc2c1oc(=O)n2C (stereo not given)	3.3
Cc1ccc(C(CNCc2ccncc2)N2CCOCC2)s1 (stereo not given)	-14.6
NC(=O)CCc1cccc(C2CCNCC2)n1	-3.28

Structure (SMILES)	cytotoxicity at 10 µM [%]
O=C1CN(C(=O)c2ccc(F)cc2)CC(O)CN1Cc1cccs1 (stereo not given)	-67.7
CC(c1cccnc1)N(C)C(=O)NCCOc1ccc(C#N)cc1 (stereo not given)	-6.17
O=C(CSc1ccccc1)N1C[C@@H]2CC[C@H]1CN(Cc1ccncc1)C2	-0.143
O=C(C1CCN(c2ncnc3cccc(F)c23)CC1)N1CCCC1	3.76
CC(C)n1ccnc1CN1CCCN(C(=O)CC2C=CCC2)CC1 (stereo not given)	3.08
O=C(NCCn1cnc(C2CCCC2)cc1=O)c1ccc(=O)[nH]n1	-0.895
CC(=O)c1cccc(NC(=O)N2CCCCC2CN2CCCC2=O)c1 (stereo not given)	0.582
Cc1cc(COC(=O)[C@@H]2Cc3ccccc3CN2S(C)(=O)=O)no1	-9.87
Cc1cncc(C(=O)N2CCCCC2c2nc(C)cs2)c1 (stereo not given)	-3.66
Cn1ccnc1CN1CCN(CCOc2ccccc2F)CC1	-10.9
O=S(=O)(N1CCN(CC2CC2)CC1)N1CCCC1c1ccco1 (stereo not given)	1.24
CCc1ccc(NC(=O)c2cnc(N3CCN(C)CC3)nc2C)cc1	-15
CCn1c(N)nc2cc(C(=O)N3CCC(N4CCCC4)CC3)cnc21	-1.56
Cc1cc(S(=O)(=O)N2CCCc3cc(F)c(F)cc32)sc1C(=O)O	-11.9
Cn1cc(CN2CCc3c(nc(-c4ccccn4)[nH]c3=O)C2)cn1	-5.05
Cc1ccccc1CCCN1C(=O)CC2(CCSC2)C1=O (stereo not given)	-3.45
Cc1cnn(CC2CCCCN2C(=O)c2ccc3nncn3c2)c1 (stereo not given)	-8.66
COC(=O)c1cccc(C(=O)N2CCCC(n3cncn3)C2)c1 (stereo not given)	-6.48
Cc1noc(C(C)C)c1C(=O)NCCN1CCCCCC1=O	-9.07
Clc1ccc(CN2CCCCC2Cn2cncn2)c2ncccc12 (stereo not given)	-4.66
O=C(CCNS(=O)(=O)c1ccccc1)NCc1ccoc1	-0.886
CCc1cnc(CN2CCCC(c3cc(C)[nH]n3)C2)o1 (stereo not given)	0.503
O=C(c1cc2c(s1)CCC2)N1CCC(c2cnccn2)CC1	-2.34
C/C(NC(=O)c1ccco1)=C1/C(=O)C[C@@H]2[C@H]1C2(C)C	2.41
COCCN1CCCC(c2cncc(Oc3ccccc3OC)n2)C1 (stereo not given)	-22.8
Nc1nccnc1C(=O)NC1CCN(Cc2ccccc2)C1 (stereo not given)	11.9
COc1ccc([C@@H]2CN(C(=O)CS(C)(=O)=O)C[C@H]2NC(C)=O)cc1	0.541

Structure (SMILES)	cytotoxicity at 10 µM [%]
Cc1cc(C(N)=O)ccc1NC(=O)N1CCN(c2cccs2)CC1	10.1
COCCNC(=O)[C@@H]1CCO[C@@H]2CCN(c3ccc(C)nn3)C[C@@H]21	-73.2
COc1ccc(Cl)cc1CN(C)C(=O)CN1C(=O)OC[C@@H]1C(C)C	-4.29
CCc1cccc(NC(=O)CCN2CC=C(c3cnn(C)c3)CC2)c1	1.2
CC(=O)N1CCC2(CCN(C(=O)c3cccc(C(F)(F)F)c3)CC2)C1	-71.5
CC(=O)N1CCCC(c2nc(N(C)C)ncc2-c2cccc(F)c2)C1 (stereo not given)	-34.8
CCOc1ncnc2c1CCN(S(=O)(=O)CC)CC2	3.79
Cn1ncc(C(=O)OCC2CC(=O)N(c3ccccc3)C2)c1C(F)F (stereo not given)	1.93
COCC(=O)NCCC(=O)N1CCN(S(=O)(=O)c2cccc(Br)c2)CC1	-40.4
CC1(C)CN=C(N2CCN(CC3CCOC3)CC2)S1 (stereo not given)	11.7
N#Cc1c(SCCN2CCCCCC2)sc2c(O)cc(O)nc12	-10.5
Cn1cc(NC(=O)NCc2ccsc2)ccc1=O	-10.2
CCCN(C)C(=O)Nc1ccc(C(=O)NCCC(=O)OC)cc1	6.62
CCc1ccc(S(=O)(=O)N2CCC3(CC(C(=O)NC)=NO3)C2)cc1 (stereo not given)	-2.16
CNc1cc(C)nc(-c2cc(NC)nc3[nH]ccc23)n1	-3.92
CN(C)CC1(O)CCN(S(=O)(=O)c2ccc(Cl)cc2)C1 (stereo not given)	-13.9
CN(C)c1cc(CNC(=O)C2COc3ccccc3O2)ccn1 (stereo not given)	2.5
CC(C)c1nccn1C1CCCN(C(=O)c2cc(C(N)=O)cs2)C1 (stereo not given)	-2.61
Cc1ccc(N2CCCC(NCc3ccc(C)s3)C2)nn1 (stereo not given)	-2.51
CC(=O)N1CCCCC[C@@H]2[C@@H]1[C@H](c1cccc(F)c1)CN2C(=O)C1CC1	6.75
Cc1cnn(C2CCCN(C(=O)c3ccc(O)nc3)C2)c1 (stereo not given)	-2.78
Cc1cc(C(=O)NC2(C#N)CCSCC2)n(C)n1	22.1
O=C1CC(NCc2cnc(-c3cccs3)nc2)CN1c1ccccc1 (stereo not given)	1.58
CCc1ccccc1OC1CN(CC2CCOC2)C1 (stereo not given)	-25.2
C[C@@H](NC(=O)c1cccnc1)c1onc(-c2ccccc2)c1C(=O)O	10.1
c1cncc(C2COC3(CCN(Cc4nccs4)CC3)C2)c1 (stereo not given)	1.7
